In ChEMBL document CHEMBL4354846, “1,3-Dipolar Cycloaddition, HPLC Enantioseparation, and Docking Studies of Saccharin/Isoxazole and Saccharin/Isoxazoline Derivatives as Selective Carbonic Anhydrase IX and XII Inhibitors” (J Med Chem, 2020):
pIC50, pKi: −log10 of the molar value. The source made the active and inactive calls. The calls are words filed in the database; no cut-off is given here.

Legend:
Carbonic anhydrase 9 = Carbonic anhydrase 9 (Homo sapiens, UniProt Q16790); test: Inhibition of recombinant human carbonic anhydrase 9 incubated for 15 mins prior to testing measured for 10 to 100 secs by phenol red-based stopped-flow CO2 hydration assay
Carbonic anhydrase 12 = Carbonic anhydrase 12 (Homo sapiens, UniProt O43570); test: Inhibition of recombinant human carbonic anhydrase 12 incubated for 15 mins prior to testing measured for 10 to 100 secs by phenol red-based stopped-flow CO2 hydration assay
Carbonic anhydrase 1 = Carbonic anhydrase 1 (Homo sapiens, UniProt P00915); test: Inhibition of recombinant human carbonic anhydrase 1 incubated for 15 mins prior to testing measured for 10 to 100 secs by phenol red-based stopped-flow CO2 hydration assay
MCF7 [1] = test: Chemosensitization activity in human MCF7 cells assessed as induction of morphological changes by measuring rounded cells at 100 to 200 uM measured after 72 hrs in presence of doxorubicin under hypoxic condition by phase contrast light microscopic analysis; format: functional, cell-based
How it was run: (§1)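 MCF7 seeded 10000/well, grown 24 h, then medium with CoCl2 100 μM for 48 h to induce hypoxia. Cells then given compound (0.05–200 μM, DMSO final 0.2%) with doxorubicin 2.5 μM for 72 h. Imaged by phase contrast light microscopy (×20) for cell shape and detachment, before the MTT step.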

[2] = Cytotoxicity against HGF cells assessed as reduction in cell viability at 0.05 to 50 uM measured after 24 to 48 hrs by MTT assay; format: cell-based; conditions: human, 50 to 200 µM; in the assay text read “50 to 200 uM” for “0.05 to 50 uM”
How it was run: (§2)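 Gingival fibroblasts seeded and treated as for LDH: 0.05–200 μM compound, DMSO final 0.2%, read at 24, 48 and 72 h. MTT 0.5 mg/mL for 5 h at 37 °C, formazan dissolved in DMSO, read at 570 nm. Viability normalized to 0.2% DMSO control. One-way ANOVA with Tukey tests.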

MCF7 [3] = test: Chemosensitization activity in human MCF7 cells assessed as reduction in cell viability at 100 to 200 uM measured after 72 hrs in presence of doxorubicin under hypoxic condition by MTT assay; format: functional, cell-based
How it was run: (§3)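 MCF7 in DMEM high glucose with 10% FBS, 37 °C, 5% CO2. Seeded 10000/well for 24 h, then CoCl2 100 μM for 48 h (hypoxia). Treated 72 h with compound 0.05–200 μM plus doxorubicin 2.5 μM, DMSO final 0.2%. MTT 0.5 mg/mL for 5 h at 37 °C, formazan dissolved in DMSO, read at 570 nm. Normalized to DMSO+CoCl2+doxorubicin control. Three experiments; one-way ANOVA with Tukey.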

[4] = Cytotoxicity against HGF cells assessed as reduction in LDH release at 0.05 to 200 uM measured after 48 to 72 hrs by CytoTox 96 nonradioactive cytotoxicity assay; format: cell-based; conditions: human
How it was run: (§4)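 Primary human gingival fibroblasts from healthy donors, in DMEM with 10% FBS at 37 °C, 5% CO2. Treated 24 h after seeding with 0.05–200 μM compound (DMSO final 0.2%). Supernatants collected at 24, 48 and 72 h and spun 450 g for 4 min. LDH measured by a 30-min coupled tetrazolium reaction read at 490 nm, with 690 nm as background. Given as % of lysed-cell positive control.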

[5] = Cytotoxicity against HGF cells assessed as reduction in cell viability at 100 to 200 uM measured after 72 hrs by MTT assay; format: cell-based; conditions: human; how it was run: as §2
[6] = Cytotoxicity against HGF cells assessed as reduction in LDH release at 0.05 to 200 uM measured after 24 hrs by CytoTox 96 nonradioactive cytotoxicity assay; format: cell-based; conditions: human; how it was run: as §4
[7] = Cytotoxicity against HGF cells assessed as cell viability at 100 to 200 uM measured after 24 to 48 hrs by MTT assay relative to control; format: cell-based; conditions: human, read-out: Activity; how it was run: as §2
Carbonic anhydrase 2 = Carbonic anhydrase 2 (Homo sapiens, UniProt P00918); test: Inhibition of recombinant human carbonic anhydrase 2 incubated for 15 mins prior to testing measured for 10 to 100 secs by phenol red-based stopped-flow CO2 hydration assay
MCF7 [8] = test: Chemosensitization activity in human MCF7 cells assessed as induction of morphological changes by measuring cell detachment at 100 to 200 uM measured after 72 hrs in presence of doxorubicin under hypoxic condition by phase contrast light microscopic analysis; format: functional, cell-based; how it was run: as §1
[9] = Cytotoxicity against HGF cells assessed as reduction in cell viability at 0.05 to 5 uM measured after 72 hrs by MTT assay; format: cell-based; conditions: human; how it was run: as §2
MCF7 [10] = test: Cytotoxicity against human MCF7 cells assessed as reduction in cell viability measured after 72 hrs under hypoxic condition by MTT assay; format: functional, cell-based; conditions: MCF7, 72 h
How it was run: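 MCF7 given CoCl2 100 μM for 48 h to induce hypoxia, then doxorubicin alone at 0.05–200 μM for 72 h. Viability read by MTT: 0.5 mg/mL for 5 h at 37 °C, formazan dissolved in DMSO, absorbance at 570 nm, cell-free wells as background.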

[11] = Cytotoxicity against HGF cells assessed as reduction in cell viability at 0.05 to 200 uM measured up to 72 hrs by MTT assay; format: cell-based; conditions: human; how it was run: as §2
MCF7 [12] = test: Chemosensitization activity in human MCF7 cells assessed as reduction in cell viability at 0.05 to 200 uM measured after 72 hrs in presence of doxorubicin under hypoxic condition by MTT assay; format: functional, cell-based; how it was run: as §3
[13] = Cytotoxicity against HGF cells assessed as reduction in LDH release at 0.05 to 200 uM measured up to 72 hrs by CytoTox 96 nonradioactive cytotoxicity assay; format: cell-based; conditions: human; how it was run: as §4

Carbonic anhydrase 1, sequence (P00915 whole entry): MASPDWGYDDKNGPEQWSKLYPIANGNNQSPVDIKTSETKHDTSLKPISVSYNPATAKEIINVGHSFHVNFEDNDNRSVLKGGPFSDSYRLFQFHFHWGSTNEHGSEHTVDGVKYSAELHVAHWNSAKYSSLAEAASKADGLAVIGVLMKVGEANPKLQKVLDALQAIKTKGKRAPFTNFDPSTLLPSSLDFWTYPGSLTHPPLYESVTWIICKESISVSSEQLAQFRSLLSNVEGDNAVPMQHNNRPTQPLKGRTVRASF
Carbonic anhydrase 12, sequence (O43570 whole entry): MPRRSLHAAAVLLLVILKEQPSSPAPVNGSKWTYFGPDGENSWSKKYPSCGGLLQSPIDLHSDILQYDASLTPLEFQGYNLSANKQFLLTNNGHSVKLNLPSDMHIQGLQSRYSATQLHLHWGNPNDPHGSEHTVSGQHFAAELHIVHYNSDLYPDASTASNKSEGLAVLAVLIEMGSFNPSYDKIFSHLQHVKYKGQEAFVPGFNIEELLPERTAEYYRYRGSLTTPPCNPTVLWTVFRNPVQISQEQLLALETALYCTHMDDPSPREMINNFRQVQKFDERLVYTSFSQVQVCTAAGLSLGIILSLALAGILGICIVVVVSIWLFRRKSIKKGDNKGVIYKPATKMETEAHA

| Structure (SMILES) | pKi (Carbonic anhydrase 9) | pKi (Carbonic anhydrase 1) | pKi (Carbonic anhydrase 2) | also measured |
| --- | --- | --- | --- | --- |
| COc1ccc(C2=NOC(CN3C(=O)c4ccccc4S3(=O)=O)C2)cc1 (configuration not stated) | 6.86 | < 5.00 | – | pKi (Carbonic anhydrase 12): 8.09 |
| O=C1c2ccccc2S(=O)(=O)N1C[C@H]1CC(c2ccccc2)=NO1 | 7.52 | < 5.00 | < 5.00 | pKi (Carbonic anhydrase 12): 7.31 |
| COc1cccc(C2=NOC(CN3C(=O)c4ccccc4S3(=O)=O)C2)c1 (configuration not stated) | < 5.00 | < 5.00 | < 5.00 | – |
| O=C1c2ccccc2S(=O)(=O)N1CC1CC(c2cccnc2)=NO1 (configuration not stated) | 6.56 | < 5.00 | < 5.00 | – |
| O=C1c2ccccc2S(=O)(=O)N1C[C@H]1CC(c2cccs2)=NO1 | 7.58 | 6.45 | < 5.00 | – |
| O=C1c2ccccc2S(=O)(=O)N1C[C@@H]1CC(c2cccs2)=NO1 | 8.62 | 6.44 | 7.88 | – |
| COc1ccccc1C1=NOC(CN2C(=O)c3ccccc3S2(=O)=O)C1 (configuration not stated) | < 5.00 | < 5.00 | < 5.00 | pKi (Carbonic anhydrase 12): 8.03 |
| COc1cccc2c1C(=O)c1c(O)c3c(c(O)c1C2=O)C[C@@](O)(C(=O)CO)C[C@@H]3O[C@H]1C[C@H](N)[C@H](O)[C@H](C)O1 [DOXORUBICIN] | – | – | – | pIC50 (MCF7 [10]): 4.30 to 5.30 |
| O=C1c2ccccc2S(=O)(=O)N1CC1CC(c2ccc([N+](=O)[O-])cc2)=NO1 (configuration not stated) | 6.63 | < 5.00 | < 5.00 | – |
| O=C1c2ccccc2S(=O)(=O)N1CC1CC(c2ccccn2)=NO1 (configuration not stated) | 6.59 | < 5.00 | < 5.00 | – |
| O=C1c2ccccc2S(=O)(=O)N1CC1CC(c2cccc([N+](=O)[O-])c2)=NO1 (configuration not stated) | 6.99 | < 5.00 | < 5.00 | – |

Now from value to compound, other results behind:

| pKi (Carbonic anhydrase 9) | pKi (Carbonic anhydrase 1) | pKi (Carbonic anhydrase 2) | Structure (SMILES) | also measured |
| --- | --- | --- | --- | --- |
| 7.66 | < 5.00 | < 5.00 | COc1ccc(-c2cc(CN3C(=O)c4ccccc4S3(=O)=O)on2)cc1 | Activity (MCF7 [1]): Active; Activity [2]: Toxic; Activity (MCF7 [3]): Active; Activity [4]: Non-Toxic; Activity [5]: Toxic; Activity [6]: Toxic; viability at up to 200 µM [7]: < 50%; Activity (MCF7 [8]): Active; Activity [9]: Non-Toxic |
| 7.06 | < 5.00 | < 5.00 | O=C1c2ccccc2S(=O)(=O)N1Cc1cc(-c2cccnc2)no1 | – |
| 6.61 | < 5.00 | < 5.00 | COc1cccc(-c2cc(CN3C(=O)c4ccccc4S3(=O)=O)on2)c1 | – |
| 8.12 | < 5.00 | < 5.00 | O=C1c2ccccc2S(=O)(=O)N1Cc1cc(-c2cccs2)no1 | – |
| < 5.00 | < 5.00 | < 5.00 | COc1ccccc1-c1cc(CN2C(=O)c3ccccc3S2(=O)=O)on1 | – |
| 7.53 | < 5.00 | < 5.00 | O=C1c2ccccc2S(=O)(=O)N1C[C@@H]1CC(c2ccccc2)=NO1 | pKi (Carbonic anhydrase 12): 7.44 |
| 6.64 | < 5.00 | < 5.00 | O=C1c2ccccc2S(=O)(=O)N1Cc1cc(-c2cccc([N+](=O)[O-])c2)no1 | – |
| 6.61 | < 5.00 | < 5.00 | O=C1c2ccccc2S(=O)(=O)N1Cc1cc(-c2ccccn2)no1 | – |
| 7.29 | < 5.00 | < 5.00 | O=C1c2ccccc2S(=O)(=O)N1Cc1cc(-c2ccccc2)no1 | – |
| – | < 5.00 | < 5.00 | O=C1c2ccccc2S(=O)(=O)N1Cc1cc(-c2ccc([N+](=O)[O-])cc2)no1 | Activity (MCF7 [1]): Active; Activity [11]: Non-Toxic; Activity (MCF7 [12]): inactive; Activity [13]: Non-Toxic; Activity (MCF7 [8]): Active |
